Test results as given in ChEMBL document CHEMBL1138950, “Benzimidazole derivatives bearing substituted biphenyls as hepatitis C virus NS5B RNA-dependent RNA polymerase inhibitors: structure-activity relationship studies and identification of a potent and highly selective inhibitor JTK-109” (J Med Chem, 2006).

Key:
[1] = molecular target: RNA-directed RNA polymerase (Hepacivirus hominis, UniProt O39930); test: Inhibition of HCV 1b BK six His-tagged C-terminal truncated 544 amino acid NS5B RNA dependent RNA polymerase; set-up: species or system Hepatitis C virus subtype 1b
Sequence of RNA-directed RNA polymerase (O39930 whole entry, the tested form may be a part): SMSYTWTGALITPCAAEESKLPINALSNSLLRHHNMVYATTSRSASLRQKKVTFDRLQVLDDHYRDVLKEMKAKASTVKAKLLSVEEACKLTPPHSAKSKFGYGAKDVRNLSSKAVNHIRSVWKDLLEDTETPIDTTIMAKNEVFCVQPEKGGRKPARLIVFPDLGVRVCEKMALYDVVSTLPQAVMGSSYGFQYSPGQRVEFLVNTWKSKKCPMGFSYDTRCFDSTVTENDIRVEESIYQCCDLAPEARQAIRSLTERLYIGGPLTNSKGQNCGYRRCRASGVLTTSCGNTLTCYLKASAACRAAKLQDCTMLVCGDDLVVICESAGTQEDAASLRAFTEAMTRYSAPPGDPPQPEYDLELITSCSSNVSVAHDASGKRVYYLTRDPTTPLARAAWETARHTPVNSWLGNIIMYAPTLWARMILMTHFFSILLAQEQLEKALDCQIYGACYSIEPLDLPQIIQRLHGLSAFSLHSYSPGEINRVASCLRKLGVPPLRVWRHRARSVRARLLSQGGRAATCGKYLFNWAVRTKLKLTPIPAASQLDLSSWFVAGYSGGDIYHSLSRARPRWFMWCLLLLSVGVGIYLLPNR
In short: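 HCV genotype 1b (BK) NS5B lacking 47 C-terminal residues, His6-tagged, E. coli-expressed; 7 nM enzyme with 5 µg HCV 3′X RNA template-primer, 50 µM each ATP/GTP/CTP, 2 µM UTP plus [3H]-UTP; pH 7.5 Tris, 5 mM MgCl2. Compounds in DMSO (5% final). 60 min at 25 °C; TCA-precipitable radioactivity read. Triplicate, mean of three experiments.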

[2] = tested on: Huh-5-2; test: Viability of Huh5-2 cells by MTT assay; assay type: functional; conditions: Homo sapiens
[3] = Therapeutic index, CC50 for viability of Huh5-2 cells/EC50 for inhibition of HCV subgenomic RNA replication; assay type: cell-based, Huh-5-2; conditions: human, read-out: Ratio CC50/EC50
[4] = tested on: Hepatitis C virus; test: Inhibition of HCV subgenomic RNA replication in Huh5-2 cells after 48 hrs by replicon assay; assay type: functional, organism-based, Hepacivirus hominis; conditions: Huh-5-2, 48 h
In short: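 Huh-5-2 cells (Huh-7-derived, genotype 1b subgenomic replicon with luciferase reporter) seeded at 5 × 10^3 per well in DMEM with 10% FBS, 37 °C, 5% CO2; compounds added next day, 48 h exposure; luciferase activity read. EC50 is the concentration reducing replication by 50%. Triplicate, mean of three experiments.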

[5] = Plasma concentration in rat at 30 mg/kg, po after 1 hr; assay type: ADME, organism-based; set-up: dose 30 mg/kg, route oral
In short: (§1)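 Rats dosed orally at 30 mg/kg; plasma sampled at 1 and 2 h; n = 2 or 3.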

[6] = Plasma concentration in rat at 30 mg/kg, po after 2 hrs; assay type: ADME, organism-based; set-up: dose 30 mg/kg, route oral; in short: as §1

SMILES	IC50 [1] [µM]	CC50 [2] [µM]	selectivity ratio [3]	EC50 [4] [µM]	concentration at 1 h [5] [nM]	concentration at 2 h [6] [nM]
CN(C)C(=O)Nc1ccc(-c2ccc(Cl)cc2)c(COc2ccc(-c3nc4cc(C(=O)O)ccc4n3C3CCCCC3)c(F)c2)c1	0.022	25	40	0.62	–	–
O=C(O)c1ccc2c(c1)nc(-c1ccc(OCc3cc(Cl)ccc3-c3cccnc3)cc1)n2C1CCCCC1	0.29	–	–	2.6	–	–
Cc1nc(-c2ccc(Cl)cc2)c(COc2ccc(-c3nc4cc(C(=O)O)ccc4n3C3CCCCC3)cc2)s1	0.09	39	13	2.9	–	–
O=C(O)c1ccc2c(c1)nc(-c1ccc(OCc3ccccc3-c3ccc(Cl)cc3)cc1)n2C1CCCCC1	0.078	35	11	3.2	–	–
N#Cc1ccc(-c2ccc(Cl)cc2COc2ccc(-c3nc4cc(C(=O)O)ccc4n3C3CCCCC3)cc2)cc1	0.055	26	–	1.3	–	–
O=C(O)c1ccc2c(c1)nc(-c1ccc(OCc3cc(C(=O)NCc4ccccc4)ccc3-c3ccc(Cl)cc3)cc1)n2C1CCCCC1	0.029	22	20	1.1	–	–
Cc1ncc(COc2ccc(-c3nc4cc(C(=O)O)ccc4n3C3CCCCC3)cc2)c(-c2ccc(Cl)cc2)n1	0.088	24	16	1.5	–	–
CN(C)c1ccc(-c2ccc(Cl)cc2)c(COc2ccc(-c3nc4cc(C(=O)O)ccc4n3C3CCCCC3)cc2)c1	0.063	30	12	2.6	–	–
O=C(O)c1ccc2c(c1)nc(-c1ccc(OCc3cc(Cl)ccc3-c3ccc(Cl)cc3)cc1)n2C1CCCCC1	0.05	26	13	3	–	–
CNC(=O)c1ccc(-c2ccc(Cl)cc2)c(COc2ccc(-c3nc4cc(C(=O)O)ccc4n3C3CCCCC3)cc2)c1	0.018	25	47	0.53	–	–
COc1ccc(-c2ccc(Cl)cc2COc2ccc(-c3nc4cc(C(=O)O)ccc4n3C3CCCCC3)cc2)cc1	0.1	25	–	2.4	–	–
CC(=O)c1ccc(-c2ccc(Cl)cc2)c(COc2ccc(-c3nc4cc(C(=O)O)ccc4n3C3CCCCC3)cc2)c1	0.018	24	71	0.34	–	–
COc1cc(OCc2ccccc2-c2ccccc2)ccc1-c1nc2cc(C(=O)O)ccc2n1C1CCCCC1	1.1	–	–	–	–	–
CC(C)C(=O)N(C)c1ccc(-c2ccc(Cl)cc2)c(COc2ccc(-c3nc4cc(C(=O)O)ccc4n3C3CCCCC3)c(F)c2)c1	0.032	22	63	0.35	1900	1100
O=C(O)c1ccc2c(c1)nc(-c1ccc(OCc3cccnc3-c3ccc(Cl)cc3)cc1)n2C1CCCCC1	0.053	> 50	> 41	1.2	–	–
Cc1nc(COc2ccc(-c3nc4cc(C(=O)O)ccc4n3C3CCCCC3)cc2)c(-c2ccc(Cl)cc2)s1	0.17	31	4.9	6.3	–	–
O=C(O)c1ccc2c(c1)nc(-c1ccc(OCc3cc(Cl)ccc3-c3ccccc3)cc1)n2C1CCCCC1	0.2	25	–	3.7	–	–
O=C(O)c1ccc2c(c1)nc(-c1ccc(OCc3cc(C(=O)NCCO)ccc3-c3ccc(Cl)cc3)cc1F)n2C1CCCCC1	0.021	26	28	0.94	–	–
COc1ccc(-c2ccc(Cl)cc2)c(COc2ccc(-c3nc4cc(C(=O)O)ccc4n3C3CCCCC3)cc2)c1	0.037	24	15	1.6	–	–

SMILES	IC50 [1] [µM]	CC50 [2] [µM]	selectivity ratio [3]	EC50 [4] [µM]	concentration at 1 h [5] [nM]	concentration at 2 h [6] [nM]
O=C(O)c1ccc2c(c1)nc(-c1ccc(OCc3cc(C(=O)N4CCC(O)CC4)ccc3-c3ccc(Cl)cc3)cc1F)n2C1CCCCC1	0.014	26	68	0.38	100	–
N#Cc1ccc(-c2ccc(Cl)cc2)c(COc2ccc(-c3nc4cc(C(=O)O)ccc4n3C3CCCCC3)cc2)c1	0.041	23	28	0.82	–	–
O=C(O)c1ccc(-c2ccc(Cl)cc2)c(COc2ccc(-c3nc4cc(C(=O)O)ccc4n3C3CCCCC3)cc2)c1	0.024	> 50	–	> 10	–	–
CN(C)C(=O)c1ccc(-c2ccc(Cl)cc2)c(COc2ccc(-c3nc4cc(C(=O)O)ccc4n3C3CCCCC3)cc2)c1	0.015	28	76	0.37	–	–
NC(=O)c1ccc(-c2ccc(Cl)cc2COc2ccc(-c3nc4cc(C(=O)O)ccc4n3C3CCCCC3)cc2)cc1	0.069	> 50	–	2.5	–	–
O=C(O)c1ccc2c(c1)nc(-c1ccc(OCc3ccccc3-c3ccccc3)c(F)c1)n2C1CCCCC1	0.38	–	–	–	–	–
CN(C)C(=O)c1ccc(COc2ccc(-c3nc4cc(C(=O)O)ccc4n3C3CCCCC3)cc2)c(-c2ccc(Cl)cc2)c1	0.032	25	30	0.84	–	–
O=C(O)c1ccc2c(c1)nc(-c1ccc(OCc3cc(Cl)ccc3-c3cccc(Cl)c3)cc1)n2C1CCCCC1	0.48	32	–	6.5	–	–
CN(C)S(=O)(=O)c1ccc(-c2ccc(Cl)cc2)c(COc2ccc(-c3nc4cc(C(=O)O)ccc4n3C3CCCCC3)cc2)c1	0.023	26	39	0.66	–	–
NS(=O)(=O)c1ccc(-c2ccc(Cl)cc2)c(COc2ccc(-c3nc4cc(C(=O)O)ccc4n3C3CCCCC3)cc2)c1	0.016	27	18	1.5	–	–
O=C(O)c1ccc2c(c1)nc(-c1ccc(OCc3ncccc3-c3ccc(Cl)cc3)cc1)n2C1CCCCC1	0.15	25	6	3.9	–	–
Cc1ccc(-c2ccc(Cl)cc2COc2ccc(-c3nc4cc(C(=O)O)ccc4n3C3CCCCC3)cc2)cc1	0.098	25	–	3.4	–	–
O=C(O)c1ccc2c(c1)nc(-c1ccc(OCc3ccccc3-c3ccccc3)cc1Cl)n2C1CCCCC1	0.35	–	–	–	–	–
CC(=O)Nc1ccc(-c2ccc(Cl)cc2)c(COc2ccc(-c3nc4cc(C(=O)O)ccc4n3C3CCCCC3)cc2)c1	0.022	23	18	1.3	–	–
CC(=O)N(c1ccc(-c2ccc(Cl)cc2)c(COc2ccc(-c3nc4cc(C(=O)O)ccc4n3C3CCCCC3)c(F)c2)c1)C(C)C	0.021	20	125	0.16	1100	700
O=C(O)c1ccc2c(c1)nc(-c1ccc(OCc3ccccc3-c3ccccc3)cc1C(F)(F)F)n2C1CCCCC1	0.93	–	–	–	–	–
O=C(O)c1ccc2c(c1)nc(-c1ccc(OCc3ccccc3-c3ccccc3)cc1F)n2C1CCCCC1	0.1	–	–	–	–	–
NC(=O)c1ccc(-c2ccc(Cl)cc2)c(COc2ccc(-c3nc4cc(C(=O)O)ccc4n3C3CCCCC3)cc2)c1	0.013	26	33	0.79	–	–
